Reference: ChEMBL document CHEMBL1132696, “Design of antineoplastic agents based on the "2-phenylnaphthalene-type" structural pattern. 4. Synthesis and biological activity of 2-chloro-3-(substituted phenoxy)-1, 4-naphthoquinones and related 5,8-dihydroxy-1,4-naphthoquinones” (J Med Chem, 1999)

Columns and labels:
[1] = system: NCI; experiment: Complete inhibition of cell growth of 60-human tumor cell line detected by National Cancer Institute.; type: functional, cell-based; conditions: read-out: Log IC50 (converted)
Procedure, shortened: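 National Cancer Institute preclinical 60 human tumour cell line drug discovery screen. Read-out is the log IC₅₀ (M) at which complete inhibition of cell growth is detected in at least one cell line. Scored qualitatively: +++ at -7.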

[2] = target: DNA topoisomerase II (Homo sapiens) (UniProt P11388+Q02880); experiment: Relative activity to induce mammalian DNA topoisomerase II-mediated DNA cleavage; type: functional
[3] = system: HL-60; experiment: Cytotoxicity in HL-60 (human leukemia) cell line.; type: functional, cell-based
[4] = system: SCLC; experiment: Cytotoxicity in SCLC (human lung carcinoma) cell line.; type: functional, cell-based

| SMILES | Activity [2] | concentration for complete growth inhibition [1] [nM] | IC50 [3] [nM] | IC50 [4] [nM] |
| --- | --- | --- | --- | --- |
| COc1cc(OC)c2c3c(oc2c1)C(=O)c1c(OC)ccc(OC)c1C3=O | 2 | 10000 | 128000 | > 10000 |
| COc1cccc(OC2=C(Cl)C(=O)c3c(OC(C)=O)ccc(OC(C)=O)c3C2=O)c1 | 200 | 1000 | 200 | 5000 |
| O=C1C(Cl)=C(Oc2cc(O)cc(O)c2)C(=O)c2c(O)ccc(O)c21 | 200 | 1000 | 250 | 500 |
| O=C1C=CC(=O)c2c(O)c(Cl)c(Cl)c(O)c21 | – | – | 49 | 300 |
| O=C1c2oc3cc(O)cc(O)c3c2C(=O)c2c(O)ccc(O)c21 | 2000 | 100 | 390 | 1500 |
| COc1ccc2c3c(oc2c1)C(=O)c1c(OC)ccc(OC)c1C3=O | 2 | – | 14500 | 1000 |
| O=C1C=CC(=O)c2c(O)c(Oc3ccccc3)c(Cl)c(O)c21 | 4000 | 100 | 220 | 250 |
| COc1cccc(OC2=C(Cl)C(=O)c3c(O)ccc(O)c3C2=O)c1 | 800 | 1000 | 200 | 500 |
| Cc1ccc[n+](C2=C([O-])C(=O)c3c(O)ccc(O)c3C2=O)c1 | 0.5 | – | 30000 | > 10000 |

Now from value to compound, other results behind:

| Activity [2] | SMILES | concentration for complete growth inhibition [1] [nM] | IC50 [3] [nM] | IC50 [4] [nM] |
| --- | --- | --- | --- | --- |
| 500 | O=C1C=CC(=O)c2c(O)c(Oc3ccccc3)c(Oc3ccccc3)c(O)c21 | 100 | 130 | 100 |
| 100 | COc1cc(OC)cc(OC2=C(Cl)C(=O)c3c(OC)ccc(OC)c3C2=O)c1 | 1000 | 120 | 2000 |
| 50 | COc1cc(OC)cc(OC2=C(Cl)C(=O)c3c(OC(C)=O)ccc(OC(C)=O)c3C2=O)c1 | 1000 | 500 | 1100 |
| 200 | COc1ccc(OC)c2c1C(=O)C(Cl)=C(Cl)C2=O | – | 220 | 1000 |
| 50 | COc1cc(OC)cc(OC2=C(Cl)C(=O)c3c(O)ccc(O)c3C2=O)c1 | 1000 | 70 | 750 |
| 10 | COc1c(Cl)c(Cl)c(OC)c2c1C(=O)C=CC2=O | – | 1000 | 750 |
| 10 | COc1ccc(OC)c2c1C(=O)C(Cl)=C(Oc1cccc(O)c1)C2=O | 1000 | 67 | 300 |
| 100 | O=C1C(Cl)=C(Oc2cccc(O)c2)C(=O)c2c(O)ccc(O)c21 | 1000 | 160 | 450 |
| 0 | COc1cccc(OC2=C(Oc3cccc(OC)c3)C(=O)c3c(OC)ccc(OC)c3C2=O)c1 | 100 | 160 | 1000 |
| 20 | COc1cccc(OC2=C(Cl)C(=O)c3c(OC)ccc(OC)c3C2=O)c1 | 1000 | 440 | 2000 |
| > 100000 | O=C1c2ccccc2C(=O)c2c1oc1cc(O)cc(O)c21 | 1000 | – | 1030 |
